Measured values taken from ChEMBL document CHEMBL3352401, “Synthesis and antiviral activity of new phenylimidazopyridines and N-benzylidenequinolinamines derived by molecular simplification of phenylimidazo[4,5-g]quinolines” (Eur J Med Chem, 2014).

Key:
Yellow fever virus = assay: Antiviral activity against Yellow fever virus 17D Stamaril Pasteur J07B01 infected in BHK21 cells assessed as protection from virus-induced cytopathogenicity after 3 to 4 days by MTT method; assay type: functional, cell-based; details: Stamaril Pasteur J07B01, BHK-21
Procedure, shortened: (§1)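 Confluent monolayers grown overnight (BHK-21 at 5×10⁴ cells/well for YFV and Reo-1; MDBK at 3×10⁴ cells/well for BVDV). Infection at m.o.i. 0.01 for 2 h in maintenance MEM-Earle with 0.5% inactivated FBS, then serial compound dilutions added. Viability read by MTT after 3–4 days at 37 °C. EC50 taken from linear regression against untreated controls.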

[1] = Antiviral activity against Bovine viral diarrhea virus 1-NADL ATCC VR-534 infected in MDBK cells assessed as protection from virus-induced cytopathogenicity after 3 to 4 days by MTT method; assay type: functional, cell-based; details: Bovine viral diarrhea virus isolates and strains, ATCC VR-534, MDBK; procedure, shortened: as §1
[2] = Antiviral activity against Human respiratory syncytial virus A2 ATCC VR-1540 infected in Vero 76 cells after 5 days by plaque reduction assays; assay type: functional, cell-based; details: ATCC VR-1540, Vero 76, 120 h
[3] = Cytotoxicity against mock-infected African green monkey Vero 76 cells assessed as reduction in proliferation after 48 to 96 hrs by MTT method; assay type: cell-based; details: chlorocebus sabaeus, Vero 76 cells (mock-infected)
Procedure, shortened: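 Vero-76 cells seeded at 4 × 10⁵ cells/mL in D-MEM with L-glutamine, kanamycin and 10% FBS. Incubated at 37 °C, 5% CO₂, with or without serial dilutions of compound; viability read by MTT after 48–96 h. Run in parallel with antiviral assays. CC50 obtained by linear regression of % of untreated control.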

[4] = tested on: Vesicular stomatitis Indiana virus; assay: Antiviral activity against Vesicular stomatitis Indiana virus ATCC VR 158 infected in Vero 76 cells after 2 days by plaque reduction assays; assay type: functional, organism-based; details: ATCC VR 158, Vero 76, 48 h
Human alphaherpesvirus 1 = assay: Antiviral activity against Human herpesvirus 1 strain KOS ATCC VR- 1493 infected in Vero 76 cells after 3 days by plaque reduction assays; assay type: functional, organism-based; details: Human alphaherpesvirus 1, KOS ATCC VR1493, Vero 76, 72 h
[5] = Antiviral activity against Vaccinia virus Lister ATCC VR-1549 infected in Vero 76 cells after 3 days by plaque reduction assays; assay type: functional, cell-based; details: ATCC VR-1549, Vero 76, 72 h
Coxsackievirus B5 = assay: Antiviral activity against Coxsackievirus B5 Faulkner (ATCC VR-185) infected in Vero 76 cells after 3 days by plaque reduction assays; assay type: functional, organism-based; details: Enterovirus B, Vero 76, 72 h
[6] = Cytotoxicity against mock-infected bovine MDBK cells assessed as reduction in proliferation after 72 hrs by MTT method; assay type: cell-based, Bos taurus; details: cattle
Procedure, shortened: (§2)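 MDBK and BHK cells seeded at 6 × 10⁵ and 1 × 10⁶ cells/mL respectively. Medium was MEM-Earle with L-glutamine, 1 mM pyruvate and kanamycin, plus 10% horse serum (MDBK) or 10% FBS (BHK). Cells exposed to serial compound dilutions at 37 °C, 5% CO₂; MTT viability read at 72 h. CC50 by linear regression versus untreated controls.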

[7] = Half life in pH 7.4 buffered solution; assay type: physicochemical
Procedure, shortened: (§3)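 Compound kept at 37 °C in pH 7.4 phosphate buffer (chemical) or plasma (enzymatic), sampled hourly. Plasma aliquots extracted with acetonitrile (1:2) and centrifuged 1000 g for 10 min. Supernatant or buffer analysed by reversed-phase HPLC, methanol/water 80:20, detection at 250 nm. Pseudo-first-order t½ taken from the slope of log remaining compound versus time.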

[8] = Antiviral activity against Simian virus 12 3651 (ATCC VR- 214) infected in BHK21 cells assessed as protection from virus-induced cytopathogenicity after 3 to 4 days by MTT method; assay type: functional, cell-based; details: BHK-21; procedure, shortened: as §1
[9] = Cytotoxicity against mock-infected hamster BHK21 cells assessed as reduction in proliferation after 72 hrs by MTT method; assay type: cell-based, Mesocricetus auratus, BHK-21; procedure, shortened: as §2
[10] = Cytotoxicity against mock-infected human MT4 cells assessed as reduction in proliferation after 96 hrs by MTT method; assay type: cell-based
Procedure, shortened: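 Exponentially growing MT-4 cells seeded at 1 × 10⁵ cells/mL in RPMI-1640 with 10% FBS, penicillin and streptomycin. Held 96 h at 37 °C, 5% CO₂ with or without serial compound dilutions; viability by MTT. Compounds dissolved in DMSO at 100 mM stock, then diluted in medium. CC50 by linear regression.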

[11] = tested on: Human poliovirus 1 strain Sabin; assay: Antiviral activity against Poliovirus 1 strain Sabin ATCC VR-1562 infected in Vero 76 cells after 2 days by plaque reduction assays; assay type: functional, organism-based; details: Enterovirus C, ATCC VR-1562, Vero 76, 48 h
[12] = Half life in plasma (unknown origin); assay type: ADME, cell-free; details: unidentified; procedure, shortened: as §3
[13] = Ratio of Cidofovir EC50 to compound EC50 for Vaccinia virus Lister ATCC VR-1549 infected in Vero 76 cells after 3 days by plaque reduction assays; assay type: functional
[14] = tested on: Human immunodeficiency virus 1; assay: Antiviral activity against HIV-13B infected in MT4 cells assessed as protection from virus-induced cytopathogenicity after 4 days by MTT method; assay type: functional, organism-based; details: Human immunodeficiency virus 1, 3B, MT4, 96 h
Procedure, shortened: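 HIV-1 IIIB, taken from persistently infected H9/IIIB supernatant. MT-4 cells (1×10⁴/well) in RPMI with serial compound dilutions, infected with 100 CCID50 (m.o.i. 0.01). Viability by MTT after 4 days at 37 °C. EC50 = 50% protection from cytopathogenicity, by linear regression against untreated controls. Compounds kept as 100 mM DMSO stocks, diluted in medium.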

## N#Cc1ccc(-c2nc3cc(Br)cnc3[nH]2)cc1
Yellow fever virus
  EC50: > 100 µM
[1]
  EC50: > 100 µM
[2]
  EC50: > 73 µM
[3]
  CC50: 73 µM
[4]
  EC50: > 73 µM
Human alphaherpesvirus 1
  EC50: 15 µM
[5]
  EC50: 2000 nM
Coxsackievirus B5
  EC50: > 73 µM
[6]
  CC50 at 72 h: > 100 µM
[7]
  half-life: > 240 min
[8]
  EC50: > 100 µM
[9]
  CC50 at 72 h: > 100 µM
[10]
  CC50 at 96 h: 53 µM
[11]
  EC50: > 73 µM
[12]
  half-life: 120 min
[13]
  Ratio EC50: 10

## N#Cc1ccc(/C=N/c2cc3c(=O)cc[nH]c3c(Cl)c2N)cc1
Yellow fever virus
  EC50: > 87 µM
[14]
  EC50: > 100 µM
[1]
  EC50: 28 µM
[2]
  EC50: > 100 µM
[3]
  CC50: > 100 µM
[4]
  EC50: > 100 µM
Human alphaherpesvirus 1
  EC50: > 100 µM
[5]
  EC50: > 100000 nM
Coxsackievirus B5
  EC50: > 100 µM
[6]
  CC50 at 72 h: > 100 µM
[8]
  EC50: > 100 µM
[9]
  CC50 at 72 h: > 100 µM
[10]
  CC50 at 96 h: > 100 µM
[11]
  EC50: > 100 µM
